How the values were obtained:
[1] = molecular target: 5-hydroxytryptamine receptor 2A (Rattus norvegicus) (UniProt P14842); assay: Displacement of [3H]ketanserin from Sprague-Dawley rat brain cortex serotonin 5-HT2A receptor at 0.00001 uM after 15 mins by liquid scintillation counting
[2] = molecular target: T1, Adrenergic receptor alpha-2 (Rattus norvegicus, UniProt P22086+P19328+P22909); assay: Displacement of [3H]yohimbine from rat brain cortex adrenergic alpha2 receptor after 30 mins by liquid scintillation counting
T1 sequence (P22086 whole entry): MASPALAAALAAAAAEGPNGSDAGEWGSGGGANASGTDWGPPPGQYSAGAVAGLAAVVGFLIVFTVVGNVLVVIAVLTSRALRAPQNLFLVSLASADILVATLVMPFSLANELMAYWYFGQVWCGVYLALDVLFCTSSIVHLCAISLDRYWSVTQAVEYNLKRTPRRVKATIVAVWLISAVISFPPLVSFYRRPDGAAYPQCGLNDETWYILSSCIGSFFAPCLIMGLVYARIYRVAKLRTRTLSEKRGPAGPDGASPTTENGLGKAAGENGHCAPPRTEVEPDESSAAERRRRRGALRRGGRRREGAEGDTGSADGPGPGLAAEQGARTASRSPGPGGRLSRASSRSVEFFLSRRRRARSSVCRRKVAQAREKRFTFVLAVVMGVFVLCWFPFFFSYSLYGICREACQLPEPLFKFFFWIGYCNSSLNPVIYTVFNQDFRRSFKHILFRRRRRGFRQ
T1 sequence (P19328 whole entry): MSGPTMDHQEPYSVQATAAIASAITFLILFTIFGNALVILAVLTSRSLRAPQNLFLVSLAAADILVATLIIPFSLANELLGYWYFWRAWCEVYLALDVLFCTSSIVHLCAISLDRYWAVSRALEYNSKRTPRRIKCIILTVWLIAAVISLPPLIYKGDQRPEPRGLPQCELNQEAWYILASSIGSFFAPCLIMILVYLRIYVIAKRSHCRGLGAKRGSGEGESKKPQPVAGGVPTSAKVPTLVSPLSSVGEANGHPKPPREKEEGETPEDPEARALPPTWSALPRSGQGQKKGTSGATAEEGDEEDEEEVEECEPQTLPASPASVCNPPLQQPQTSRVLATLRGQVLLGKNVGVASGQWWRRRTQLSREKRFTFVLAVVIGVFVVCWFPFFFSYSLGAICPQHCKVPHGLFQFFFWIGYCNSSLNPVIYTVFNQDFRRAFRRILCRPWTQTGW
T1 sequence (P22909 whole entry): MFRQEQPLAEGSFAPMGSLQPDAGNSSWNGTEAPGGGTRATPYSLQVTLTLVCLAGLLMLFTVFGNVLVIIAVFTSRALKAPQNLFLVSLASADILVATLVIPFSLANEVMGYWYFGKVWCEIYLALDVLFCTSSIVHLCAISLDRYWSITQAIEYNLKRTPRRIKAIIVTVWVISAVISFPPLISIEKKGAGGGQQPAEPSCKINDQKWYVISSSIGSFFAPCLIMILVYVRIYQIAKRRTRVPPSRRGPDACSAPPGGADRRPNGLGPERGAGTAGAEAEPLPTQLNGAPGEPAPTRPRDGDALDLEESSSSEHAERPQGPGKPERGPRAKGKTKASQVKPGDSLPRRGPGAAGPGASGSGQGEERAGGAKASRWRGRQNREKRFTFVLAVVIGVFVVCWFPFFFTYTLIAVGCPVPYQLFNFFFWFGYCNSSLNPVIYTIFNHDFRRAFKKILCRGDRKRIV
Method in brief: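 Cortex homogenized in 5 mM Tris-HCl, 5 mM EDTA pH 7.3, spun three times at 50,000 g, resuspended in 50 mM Tris-HCl, 0.5 mM EDTA pH 7.5. [3H]yohimbine 1 nM final, 10 mg fresh tissue, 30 min at 25 °C. Phentolamine defined nonspecific binding. Ki by Cheng-Prusoff.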

[3] = molecular target: 5-hydroxytryptamine receptor 2A (Rattus norvegicus) (UniProt P14842); assay: Displacement of [3H]ketanserin from Sprague-Dawley rat brain cortex serotonin 5-HT2A receptor at 0.0000001 uM after 15 mins by liquid scintillation counting
[4] = molecular target: 5-hydroxytryptamine receptor 2A (Rattus norvegicus) (UniProt P14842); assay: Displacement of [3H]ketanserin from Sprague-Dawley rat brain cortex serotonin 5-HT2A receptor at 0.001 uM after 15 mins by liquid scintillation counting
[5] = molecular target: T2, Adrenergic receptor alpha-1 (Rattus norvegicus, UniProt P15823+P23944+P43140); assay: Displacement of [3H]prazosin from rat brain cortex adrenergic alpha1 receptor after 30 mins by liquid scintillation counting
T2 sequence (P15823 whole entry): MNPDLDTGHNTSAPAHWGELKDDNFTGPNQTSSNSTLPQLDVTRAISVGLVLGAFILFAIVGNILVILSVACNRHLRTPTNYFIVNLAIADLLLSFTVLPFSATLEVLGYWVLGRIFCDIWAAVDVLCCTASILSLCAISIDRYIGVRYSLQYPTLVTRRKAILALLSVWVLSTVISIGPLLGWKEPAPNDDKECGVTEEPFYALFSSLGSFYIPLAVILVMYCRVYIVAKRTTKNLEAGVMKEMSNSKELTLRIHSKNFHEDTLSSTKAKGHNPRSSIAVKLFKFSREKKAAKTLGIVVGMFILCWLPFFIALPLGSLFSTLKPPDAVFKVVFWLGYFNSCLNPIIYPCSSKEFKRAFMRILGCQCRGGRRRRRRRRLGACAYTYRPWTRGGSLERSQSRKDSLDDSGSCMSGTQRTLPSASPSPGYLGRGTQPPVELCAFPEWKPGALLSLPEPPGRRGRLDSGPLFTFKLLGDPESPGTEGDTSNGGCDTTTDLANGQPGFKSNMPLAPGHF
T2 sequence (P23944 whole entry): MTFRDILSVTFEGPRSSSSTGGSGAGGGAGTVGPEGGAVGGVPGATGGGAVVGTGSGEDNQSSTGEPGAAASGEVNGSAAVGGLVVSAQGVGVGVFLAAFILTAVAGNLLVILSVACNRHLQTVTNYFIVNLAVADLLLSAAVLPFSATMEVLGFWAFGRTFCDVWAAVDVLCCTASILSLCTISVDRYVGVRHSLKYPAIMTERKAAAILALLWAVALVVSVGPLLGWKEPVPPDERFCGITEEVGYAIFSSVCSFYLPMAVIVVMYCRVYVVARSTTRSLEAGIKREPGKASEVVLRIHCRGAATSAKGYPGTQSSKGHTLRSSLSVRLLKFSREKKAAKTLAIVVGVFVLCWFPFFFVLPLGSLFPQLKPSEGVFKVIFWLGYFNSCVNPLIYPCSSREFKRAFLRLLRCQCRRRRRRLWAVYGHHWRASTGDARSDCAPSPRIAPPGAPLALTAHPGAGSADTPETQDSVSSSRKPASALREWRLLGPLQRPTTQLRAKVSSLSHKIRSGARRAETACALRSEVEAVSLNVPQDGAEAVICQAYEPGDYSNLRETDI
T2 sequence (P43140 whole entry): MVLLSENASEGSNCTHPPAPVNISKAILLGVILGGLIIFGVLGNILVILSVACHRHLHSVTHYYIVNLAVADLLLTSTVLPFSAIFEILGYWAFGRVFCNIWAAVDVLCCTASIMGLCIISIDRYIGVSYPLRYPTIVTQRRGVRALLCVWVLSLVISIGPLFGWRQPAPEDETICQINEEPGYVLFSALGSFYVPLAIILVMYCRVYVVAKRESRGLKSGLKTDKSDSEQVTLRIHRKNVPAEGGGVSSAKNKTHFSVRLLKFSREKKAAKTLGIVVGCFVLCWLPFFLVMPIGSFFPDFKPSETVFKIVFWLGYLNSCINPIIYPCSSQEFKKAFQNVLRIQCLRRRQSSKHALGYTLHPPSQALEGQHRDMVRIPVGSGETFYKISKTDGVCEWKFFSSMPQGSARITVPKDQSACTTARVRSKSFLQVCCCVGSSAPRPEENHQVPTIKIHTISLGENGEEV
Method in brief: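 Brain cortex homogenized in 50 mM Tris-HCl pH 7.2, spun twice at 50,000 g, resuspended in Tris-HCl pH 7.4. 0.4 nM [3H]prazosin final, 10 mg fresh tissue, 30 min at 25 °C. Nonspecific binding with phentolamine. GF/B filtration. Ki by Cheng-Prusoff from six-point triplicate curves.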

Chain of 5-hydroxytryptamine receptor 2A (Rattus norvegicus) (P14842 whole entry): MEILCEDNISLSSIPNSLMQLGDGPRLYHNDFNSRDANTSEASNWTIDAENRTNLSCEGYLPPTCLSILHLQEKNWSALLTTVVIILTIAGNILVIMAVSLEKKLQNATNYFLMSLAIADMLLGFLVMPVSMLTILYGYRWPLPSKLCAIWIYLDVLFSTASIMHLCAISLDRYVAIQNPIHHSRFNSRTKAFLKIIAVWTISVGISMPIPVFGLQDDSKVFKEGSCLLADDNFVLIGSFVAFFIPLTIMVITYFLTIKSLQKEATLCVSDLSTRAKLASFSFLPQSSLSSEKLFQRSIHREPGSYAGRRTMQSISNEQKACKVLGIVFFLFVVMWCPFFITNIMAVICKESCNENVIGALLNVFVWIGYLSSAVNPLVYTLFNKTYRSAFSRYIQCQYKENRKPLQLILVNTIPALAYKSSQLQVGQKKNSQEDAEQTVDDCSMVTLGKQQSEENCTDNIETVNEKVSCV

inhibition [1]: 68.8% | Ki [2]: 1360 nM | inhibition [3]: 45.3% | inhibition [4]: 95.1% | Ki [5]: 174 nM
SMILES: N#C/N=C(\NCCCN1CCN(c2cccc(Cl)c2)CC1)c1ccccn1

Source: ChEMBL document CHEMBL1926621, “New potent 5-HT(2A) receptor ligands containing an N'-cyanopicolinamidine nucleus: Synthesis and in vitro pharmacological evaluation” (Eur J Med Chem, 2012)
